In brackets after ≈: the same amount, converted by molar mass. Blank lines part the entries; values can stand above or below the compound they belong to.
What was measured:
[1] = Apparent permeability across basolateral to apical side in human Caco2 cells; type: ADME, cell-based; conditions: Caco-2
LAD2 [2] = test: Inhibition of IgE-mediated human LAD2 cell degranulation assessed as beta-hexosaminidase release using p-nitrophenyl-N-acetyl-D-glucosamide as substrate preincubated for 30 mins measured 90 mins after substrate addition by spectrophotometric analysis
LAD2 [3] = test: Inhibition of IgE-mediated human LAD2 cell degranulation assessed as beta-hexosaminidase release using p-nitrophenyl-N-acetyl-D-glucosamide as substrate at 1 uM preincubated for 30 mins measured 90 mins after substrate addition by spectrophotometric analysis; type: functional
Procedure, shortened: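 LAD2 mast cells sensitised overnight (37°, 5% CO2) in StemPro-34 with 2 mM glutamine and 100 ng/ml SCF plus 100 ng/ml biotin-IgE. Cells washed into release buffer (0.025% BSA), 10,000/well, compound 30 min, then streptavidin 125 ng/ml for 30 min. Supernatants and freeze-thaw lysates incubated with 1 mM substrate (citrate, pH 4.5) 90 min at 37°C. Stopped with 0.4 M glycine pH 10.0; A405 read.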

[4] = molecular target: Tyrosine-protein kinase SYK (Homo sapiens, UniProt P43405); test: Inhibition of human recombinant […] using poly-GT as substrate and [33P]ATP after 40 mins by beta counting
[5] = molecular target: 3-phosphoinositide-dependent protein kinase 1 (Homo sapiens) (UniProt O15530); conditions: 1 uM
[6] = molecular target: Serine/threonine-protein kinase pim-1 (Homo sapiens) (UniProt P11309); conditions: 1 uM
[7] = molecular target: Tyrosine-protein kinase ZAP-70 (Homo sapiens) (UniProt P43403); conditions: 1 uM
[8] = molecular target: Tyrosine-protein kinase BTK (Homo sapiens) (UniProt Q06187); conditions: 1 uM
[9] = molecular target: Protein kinase C gamma type (Homo sapiens) (UniProt P05129); conditions: 1 uM
[10] = molecular target: Hepatocyte growth factor receptor (Homo sapiens) (UniProt P08581); conditions: 1 uM
[11] = molecular target: Rho-associated protein kinase 2 (Homo sapiens) (UniProt O75116); conditions: 1 uM
[12] = molecular target: Tyrosine-protein kinase JAK3 (Homo sapiens) (UniProt P52333); conditions: 1 uM
[13] = molecular target: Tyrosine-protein kinase Yes (Homo sapiens) (UniProt P07947); conditions: 1 uM
[14] = molecular target: Proto-oncogene tyrosine-protein kinase receptor Ret (Homo sapiens) (UniProt P07949); conditions: 1 uM
Proto-oncogene tyrosine-protein kinase receptor Ret (Homo sapiens), sequence (P07949 whole entry): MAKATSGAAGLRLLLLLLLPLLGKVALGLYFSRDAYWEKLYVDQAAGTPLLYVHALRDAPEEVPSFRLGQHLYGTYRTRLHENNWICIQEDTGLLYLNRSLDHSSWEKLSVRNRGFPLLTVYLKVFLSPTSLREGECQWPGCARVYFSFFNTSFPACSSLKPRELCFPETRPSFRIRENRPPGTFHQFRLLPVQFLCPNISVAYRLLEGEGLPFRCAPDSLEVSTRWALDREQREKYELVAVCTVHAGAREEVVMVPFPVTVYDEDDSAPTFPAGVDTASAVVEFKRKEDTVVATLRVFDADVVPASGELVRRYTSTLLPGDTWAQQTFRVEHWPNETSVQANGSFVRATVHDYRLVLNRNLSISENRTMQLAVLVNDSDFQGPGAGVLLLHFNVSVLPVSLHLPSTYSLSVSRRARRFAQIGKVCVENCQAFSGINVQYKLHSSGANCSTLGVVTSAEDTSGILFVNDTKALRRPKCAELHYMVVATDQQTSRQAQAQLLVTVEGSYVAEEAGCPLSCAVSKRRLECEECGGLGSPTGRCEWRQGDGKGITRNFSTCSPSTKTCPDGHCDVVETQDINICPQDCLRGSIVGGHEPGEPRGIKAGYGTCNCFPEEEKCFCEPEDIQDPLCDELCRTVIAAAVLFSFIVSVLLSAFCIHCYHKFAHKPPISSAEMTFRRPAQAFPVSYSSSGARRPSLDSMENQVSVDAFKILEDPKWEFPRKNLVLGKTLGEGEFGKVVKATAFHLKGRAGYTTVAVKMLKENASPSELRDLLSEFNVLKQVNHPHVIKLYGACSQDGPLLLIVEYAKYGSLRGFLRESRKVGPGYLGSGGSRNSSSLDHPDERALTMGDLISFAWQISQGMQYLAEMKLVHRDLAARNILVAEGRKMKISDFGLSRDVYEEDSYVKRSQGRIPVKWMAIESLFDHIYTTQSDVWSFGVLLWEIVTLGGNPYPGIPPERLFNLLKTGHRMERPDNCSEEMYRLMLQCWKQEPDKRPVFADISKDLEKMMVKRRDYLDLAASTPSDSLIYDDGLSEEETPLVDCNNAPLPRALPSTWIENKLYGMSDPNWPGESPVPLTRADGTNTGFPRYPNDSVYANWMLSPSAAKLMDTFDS

[15] = molecular target: Tyrosine-protein kinase JAK2 (Homo sapiens) (UniProt O60674); conditions: 1 uM
[16] = molecular target: Ribosomal protein S6 kinase alpha-6 (Homo sapiens) (UniProt Q9UK32); conditions: 1 uM
[17] = molecular target: Proto-oncogene tyrosine-protein kinase Src (Homo sapiens) (UniProt P12931); conditions: 1 uM
[18] = molecular target: Inhibitor of nuclear factor kappa-B kinase subunit beta (Homo sapiens) (UniProt O14920); conditions: 1 uM
Inhibitor of nuclear factor kappa-B kinase subunit beta (Homo sapiens), sequence (O14920 whole entry, canonical isoform): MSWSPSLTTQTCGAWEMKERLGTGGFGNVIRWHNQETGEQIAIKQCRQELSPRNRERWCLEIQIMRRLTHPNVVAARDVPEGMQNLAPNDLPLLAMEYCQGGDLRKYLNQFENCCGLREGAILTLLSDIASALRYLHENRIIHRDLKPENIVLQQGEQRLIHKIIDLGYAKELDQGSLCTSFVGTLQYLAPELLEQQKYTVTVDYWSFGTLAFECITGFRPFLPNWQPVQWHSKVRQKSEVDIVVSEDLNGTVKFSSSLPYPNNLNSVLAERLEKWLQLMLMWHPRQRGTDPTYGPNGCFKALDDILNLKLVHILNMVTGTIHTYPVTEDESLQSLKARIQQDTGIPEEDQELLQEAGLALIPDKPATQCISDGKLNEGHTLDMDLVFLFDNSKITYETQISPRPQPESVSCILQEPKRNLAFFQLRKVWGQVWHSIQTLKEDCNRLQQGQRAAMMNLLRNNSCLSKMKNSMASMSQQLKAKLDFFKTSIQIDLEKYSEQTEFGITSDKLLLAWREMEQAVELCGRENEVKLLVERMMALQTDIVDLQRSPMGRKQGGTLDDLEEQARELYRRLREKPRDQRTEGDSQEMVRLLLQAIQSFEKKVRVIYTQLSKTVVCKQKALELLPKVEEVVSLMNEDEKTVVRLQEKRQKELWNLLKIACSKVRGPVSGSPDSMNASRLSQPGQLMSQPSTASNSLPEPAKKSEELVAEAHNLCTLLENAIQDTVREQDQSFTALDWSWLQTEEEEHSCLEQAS

[19] = molecular target: Casein kinase I isoform delta (Homo sapiens) (UniProt P48730); conditions: 1 uM
[20] = molecular target: Serine/threonine-protein kinase Chk1 (Homo sapiens) (UniProt O14757); conditions: 1 uM
[21] = molecular target: T1, Tyrosine-protein kinase Lyn (Homo sapiens, UniProt P07948); test: Inhibition of human Lyn
Target sequence in this assay (P07948 whole entry): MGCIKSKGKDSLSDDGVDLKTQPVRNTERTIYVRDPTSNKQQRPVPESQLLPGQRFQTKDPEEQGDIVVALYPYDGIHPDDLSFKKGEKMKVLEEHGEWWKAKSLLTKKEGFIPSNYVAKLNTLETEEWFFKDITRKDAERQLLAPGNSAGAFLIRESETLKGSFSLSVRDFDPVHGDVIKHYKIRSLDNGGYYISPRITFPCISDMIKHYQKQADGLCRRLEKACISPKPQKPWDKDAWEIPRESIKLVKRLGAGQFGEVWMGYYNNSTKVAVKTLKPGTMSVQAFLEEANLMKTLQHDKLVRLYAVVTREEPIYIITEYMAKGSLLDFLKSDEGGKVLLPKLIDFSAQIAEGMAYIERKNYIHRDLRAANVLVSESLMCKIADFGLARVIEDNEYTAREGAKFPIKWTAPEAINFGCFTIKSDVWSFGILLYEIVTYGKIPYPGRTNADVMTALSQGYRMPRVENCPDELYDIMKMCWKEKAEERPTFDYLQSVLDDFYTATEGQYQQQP

[22] = molecular target: Calcium/calmodulin-dependent protein kinase type II subunit delta (Homo sapiens) (UniProt Q13557); conditions: 1 uM
CHO = test: Cytotoxicity against CHO cells; type: cell-based, Cricetulus griseus; conditions: chinese hamster
[23] = molecular target: Tyrosine-protein kinase Lck (Homo sapiens) (UniProt P06239); conditions: 1 uM
[24] = molecular target: Fibroblast growth factor receptor 3 (Homo sapiens) (UniProt P22607); conditions: 1 uM
[25] = molecular target: Cyclin-dependent kinase 1/cyclin B1 (Homo sapiens) (UniProt P06493+P14635); conditions: 1 uM
[26] = molecular target: Protein-tyrosine kinase 2-beta (Homo sapiens) (UniProt Q14289); conditions: 1 uM
[27] = molecular target: Tyrosine-protein kinase Fgr (Homo sapiens) (UniProt P09769); conditions: 1 uM
[28] = molecular target: Focal adhesion kinase 1 (Homo sapiens) (UniProt Q05397); conditions: 1 uM
[29] = molecular target: Receptor-type tyrosine-protein kinase FLT3 (Homo sapiens) (UniProt P36888); conditions: 1 uM
Receptor-type tyrosine-protein kinase FLT3 (Homo sapiens), sequence (P36888 whole entry): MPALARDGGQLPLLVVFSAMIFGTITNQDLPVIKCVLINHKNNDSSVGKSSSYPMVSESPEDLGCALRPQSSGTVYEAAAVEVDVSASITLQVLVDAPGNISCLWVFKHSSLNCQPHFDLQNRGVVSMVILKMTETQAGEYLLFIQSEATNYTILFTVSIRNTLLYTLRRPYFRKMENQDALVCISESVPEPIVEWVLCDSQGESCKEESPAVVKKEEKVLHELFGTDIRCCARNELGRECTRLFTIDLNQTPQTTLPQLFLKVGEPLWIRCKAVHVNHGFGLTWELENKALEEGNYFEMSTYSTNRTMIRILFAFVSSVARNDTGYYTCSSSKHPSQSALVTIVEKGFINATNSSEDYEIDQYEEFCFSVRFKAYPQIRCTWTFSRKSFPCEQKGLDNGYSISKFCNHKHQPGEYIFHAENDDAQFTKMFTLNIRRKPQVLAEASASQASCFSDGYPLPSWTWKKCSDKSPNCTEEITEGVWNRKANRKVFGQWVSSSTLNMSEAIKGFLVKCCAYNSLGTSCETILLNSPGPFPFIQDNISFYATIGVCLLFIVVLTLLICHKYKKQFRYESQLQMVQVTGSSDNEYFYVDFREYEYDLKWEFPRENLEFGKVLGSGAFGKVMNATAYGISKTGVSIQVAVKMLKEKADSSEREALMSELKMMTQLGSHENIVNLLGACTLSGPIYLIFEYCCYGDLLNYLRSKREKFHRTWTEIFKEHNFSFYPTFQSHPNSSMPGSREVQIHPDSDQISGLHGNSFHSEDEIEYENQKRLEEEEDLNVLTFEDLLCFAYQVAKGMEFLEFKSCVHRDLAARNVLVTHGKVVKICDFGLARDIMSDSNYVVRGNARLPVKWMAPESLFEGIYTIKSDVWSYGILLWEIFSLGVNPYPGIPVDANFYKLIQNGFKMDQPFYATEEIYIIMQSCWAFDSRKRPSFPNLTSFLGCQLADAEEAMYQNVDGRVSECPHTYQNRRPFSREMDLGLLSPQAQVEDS

[30] = molecular target: ALK tyrosine kinase receptor (Homo sapiens) (UniProt Q9UM73); conditions: 1 uM
[31] = molecular target: Tyrosine-protein kinase HCK (Homo sapiens) (UniProt P08631); conditions: 1 uM
[32] = molecular target: Tyrosine-protein kinase ITK/TSK (Homo sapiens) (UniProt Q08881); conditions: 1 uM
Tyrosine-protein kinase ITK/TSK (Homo sapiens), sequence (Q08881 whole entry): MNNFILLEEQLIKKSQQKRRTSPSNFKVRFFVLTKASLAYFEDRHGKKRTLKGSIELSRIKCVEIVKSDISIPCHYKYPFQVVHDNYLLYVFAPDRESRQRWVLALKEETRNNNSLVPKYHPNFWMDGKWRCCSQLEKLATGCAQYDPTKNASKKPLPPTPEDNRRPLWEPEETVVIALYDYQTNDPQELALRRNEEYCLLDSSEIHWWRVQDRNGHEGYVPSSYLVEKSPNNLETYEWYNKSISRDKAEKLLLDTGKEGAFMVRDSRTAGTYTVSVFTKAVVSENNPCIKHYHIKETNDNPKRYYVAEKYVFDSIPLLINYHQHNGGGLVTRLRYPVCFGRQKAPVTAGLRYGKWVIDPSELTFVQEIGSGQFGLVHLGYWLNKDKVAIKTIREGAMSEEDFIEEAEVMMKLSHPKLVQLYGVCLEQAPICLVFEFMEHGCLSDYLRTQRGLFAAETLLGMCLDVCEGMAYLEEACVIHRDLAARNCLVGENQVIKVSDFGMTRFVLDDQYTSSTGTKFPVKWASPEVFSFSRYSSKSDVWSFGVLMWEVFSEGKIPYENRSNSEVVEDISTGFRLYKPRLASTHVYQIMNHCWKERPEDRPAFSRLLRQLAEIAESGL

[33] = molecular target: Glycogen synthase kinase-3 alpha (Homo sapiens) (UniProt P49840); conditions: 1 uM
[34] = Lipophilicity, log D of the compound at pH 7.4; type: physicochemical; conditions: buffer
[35] = molecular target: Mitogen-activated protein kinase 10 (Homo sapiens) (UniProt P53779); conditions: 1 uM
[36] = molecular target: T1, Tyrosine-protein kinase Lyn; conditions: 1 uM
[37] = molecular target: Dual specificity mitogen-activated protein kinase kinase 6 (Homo sapiens) (UniProt P52564); conditions: 1 uM
[38] = Apparent permeability across apical to basolateral side in human Caco2 cells; type: ADME, cell-based; conditions: Caco-2
[39] = molecular target: Tyrosine-protein kinase receptor UFO (Homo sapiens) (UniProt P30530); conditions: 1 uM
[40] = molecular target: Macrophage colony-stimulating factor 1 receptor (Homo sapiens) (UniProt P07333); conditions: 1 uM
[41] = molecular target: Protein kinase C epsilon type (Homo sapiens) (UniProt Q02156); conditions: 1 uM
[42] = molecular target: Tyrosine-protein kinase Fyn (Homo sapiens) (UniProt P06241); conditions: 1 uM
[43] = molecular target: Vascular endothelial growth factor receptor 1 (Homo sapiens) (UniProt P17948); conditions: 1 uM
[44] = Aqueous solubility of the compound at pH 7.4; type: physicochemical
[45] = molecular target: MAP kinase-activated protein kinase 5 (Homo sapiens) (UniProt Q8IW41); conditions: 1 uM
MAP kinase-activated protein kinase 5 (Homo sapiens), sequence (Q8IW41 whole entry): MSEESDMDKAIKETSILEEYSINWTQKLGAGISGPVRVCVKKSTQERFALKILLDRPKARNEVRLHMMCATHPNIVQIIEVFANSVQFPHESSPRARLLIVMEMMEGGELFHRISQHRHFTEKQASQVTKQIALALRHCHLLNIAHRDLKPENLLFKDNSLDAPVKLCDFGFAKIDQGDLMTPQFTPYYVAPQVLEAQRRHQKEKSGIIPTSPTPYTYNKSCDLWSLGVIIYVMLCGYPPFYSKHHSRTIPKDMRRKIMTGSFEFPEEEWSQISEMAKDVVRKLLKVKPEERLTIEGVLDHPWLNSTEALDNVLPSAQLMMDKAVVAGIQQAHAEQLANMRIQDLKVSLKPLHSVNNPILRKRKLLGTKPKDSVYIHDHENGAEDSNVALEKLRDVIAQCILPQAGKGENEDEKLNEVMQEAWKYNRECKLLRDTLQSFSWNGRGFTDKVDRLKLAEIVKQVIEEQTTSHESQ

[46] = molecular target: Aurora kinase A (Homo sapiens) (UniProt O14965); conditions: 1 uM
[47] = molecular target: Mitogen-activated protein kinase kinase kinase 7 (TAK1) (Homo sapiens) (UniProt O43318); conditions: 1 uM
[48] = molecular target: High affinity nerve growth factor receptor (Homo sapiens) (UniProt P04629); conditions: 1 uM
[49] = molecular target: Protein kinase C beta type (Homo sapiens) (UniProt P05771); conditions: 1 uM
[50] = molecular target: Glycogen synthase kinase-3 beta (Homo sapiens) (UniProt P49841); conditions: 1 uM
Glycogen synthase kinase-3 beta (Homo sapiens), sequence (P49841 whole entry, looked up): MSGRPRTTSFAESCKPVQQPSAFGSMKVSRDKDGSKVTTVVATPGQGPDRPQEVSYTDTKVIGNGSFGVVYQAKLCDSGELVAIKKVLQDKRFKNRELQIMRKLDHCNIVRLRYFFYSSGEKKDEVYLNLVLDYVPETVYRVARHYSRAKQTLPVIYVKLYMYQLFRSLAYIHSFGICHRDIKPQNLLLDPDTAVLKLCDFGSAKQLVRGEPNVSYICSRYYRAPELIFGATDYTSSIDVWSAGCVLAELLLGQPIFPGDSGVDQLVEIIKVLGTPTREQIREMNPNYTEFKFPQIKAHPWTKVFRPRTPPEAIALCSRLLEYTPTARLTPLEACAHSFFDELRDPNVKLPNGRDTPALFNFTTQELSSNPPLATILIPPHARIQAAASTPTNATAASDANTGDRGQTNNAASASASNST

Compound: CC(C)(NC(=O)c1nc(-c2cccc(-c3ccc(N)nc3)c2)cnc1N)C1CCNCC1
Papp B→A [1]: 2.38 ×10⁻⁶ cm/s | IC50 (LAD2 [2]): 560 nM

Compound: CC(C)(NC(=O)c1nc(-c2ccc3cn[nH]c3c2)cnc1N)C1CCNCC1
IC50 (LAD2 [2]): 860 nM

Compound: CC(C)(NC(=O)c1nc(-c2ccc3c(c2)NC(=O)C3)cnc1N)C1CCNCC1
inhibition at 1 µM (LAD2 [3]): 10%

Compound: CS(=O)(=O)Nc1cccc(-c2cnc(N)c(C(=O)N3CCC(O)CC3)n2)c1
IC50 [4]: > 50000 nM

Compound: CC(C)(NC(=O)c1nc(-c2cccc(OC(F)(F)F)c2)cnc1N)C1CCNCC1
IC50 (LAD2 [2]): 1100 nM

Compound: CC(C)(NC(=O)c1nc(-c2cccc3cn[nH]c23)cnc1N)C1CCNCC1
inhibition at 1 µM (LAD2 [3]): 48%

Compound: NCCn1cc(-c2cccc(-c3cnc(N)c(C(=O)N[C@H]4C5CC6CC4C[C@@](O)(C6)C5)n3)c2)cn1
IC50 (LAD2 [2]): 1000 nM

Compound: COc1cccc(-c2cnc(N)c(C(=O)NC(C)(C)C3CCNCC3)n2)c1
IC50 (LAD2 [2]): 1960 nM

Compound: Nc1ncc(-c2cccc(-c3cnn(CC(=O)O)c3)c2)nc1C(=O)N[C@H]1C2CC3CC1C[C@@](O)(C3)C2
inhibition at 1 µM (LAD2 [3]): 43%

Compound: Cn1cc(-c2cccc(-c3cnc(N)c(C(=O)N[C@H]4C5CC6CC4C[C@@](O)(C6)C5)n3)c2)cn1
inhibition [5]: < 50% | inhibition [6]: > 50% | inhibition [7]: < 50% | inhibition [8]: < 50% | inhibition [9]: < 50% | inhibition [10]: < 50% | Papp B→A [1]: 13 ×10⁻⁶ cm/s | inhibition [11]: < 50% | inhibition [12]: > 50% | inhibition [13]: > 50% | inhibition [14]: > 50% | inhibition [15]: > 50% | inhibition [16]: > 50% | inhibition [17]: > 50% | inhibition [18]: < 50% | inhibition [19]: < 50% | inhibition [20]: < 50% | IC50 [21]: 325 nM | inhibition [22]: < 50% | Activity (CHO): Non-toxic | inhibition [23]: > 50% | inhibition [24]: > 50% | inhibition [25]: > 50% | inhibition [26]: < 50% | inhibition [27]: > 50% | inhibition [28]: < 50% | inhibition [29]: > 50% | inhibition [30]: > 50% | IC50 [4]: 40 nM | inhibition [31]: > 50% | inhibition [32]: < 50% | inhibition [33]: > 50% | logD [34]: 1.5 | inhibition [35]: < 50% | inhibition [36]: > 50% | inhibition [37]: < 50% | Papp A→B [38]: 28 ×10⁻⁶ cm/s | inhibition [39]: > 50% | inhibition [40]: > 50% | inhibition [41]: < 50% | inhibition [42]: > 50% | inhibition [43]: > 50% | solubility [44]: 25 µg/mL (≈ 56.2 µM) | inhibition [45]: < 50% | inhibition [46]: > 50% | inhibition [47]: < 50% | inhibition [48]: > 50% | inhibition [49]: < 50% | IC50 (LAD2 [2]): 90 nM | inhibition [50]: < 50%

Compound: Cn1cc(-c2cccc(-c3cnc(N)c(C(=O)N[C@H]4C5CC6CC4C[C@](O)(C6)C5)n3)c2)cn1
IC50 [4]: 20 nM | IC50 (LAD2 [2]): 120 nM

Compound: COc1cncc(-c2cccc(-c3cnc(N)c(C(=O)NC(C)(C)C4CCNCC4)n3)c2)c1
inhibition at 1 µM (LAD2 [3]): 65%

Now from value to compound:

IC50 (LAD2 [2]): 550 nM
Compound: Cn1cc(-c2cccc(-c3cnc(N)c(C(=O)NC(C)(C)C4CCNCC4)n3)c2)cn1

IC50 (LAD2 [2]): 180 nM
Compound: COCCn1cc(-c2cccc(-c3cnc(N)c(C(=O)N[C@H]4C5CC6CC4C[C@@](O)(C6)C5)n3)c2)cn1

IC50 (LAD2 [2]): 220 nM
Compound: CC(C)n1cc(-c2cccc(-c3cnc(N)c(C(=O)N[C@H]4C5CC6CC4C[C@@](O)(C6)C5)n3)c2)cn1

IC50 (LAD2 [2]): 100 nM
Compound: Nc1ncc(-c2cccc(-c3cn[nH]c3)c2)nc1C(=O)N[C@H]1C2CC3CC1C[C@@](O)(C3)C2

IC50 (LAD2 [2]): 140 nM
Compound: Nc1ncc(-c2cccc(-c3cnn(CCO)c3)c2)nc1C(=O)N[C@H]1C2CC3CC1C[C@](O)(C3)C2

IC50 (LAD2 [2]): 150 nM
Compound: Cc1cc(-c2cnn(C)c2)cc(-c2cnc(N)c(C(=O)N[C@H]3C4CC5CC3C[C@@](O)(C5)C4)n2)c1

IC50 (LAD2 [2]): 110 nM
Compound: CCn1cc(-c2cccc(-c3cnc(N)c(C(=O)N[C@H]4C5CC6CC4C[C@@](O)(C6)C5)n3)c2)cn1

IC50 (LAD2 [2]): 400 nM
Compound: Nc1ncc(-c2ccc3cn[nH]c3c2)nc1C(=O)N[C@H]1C2CC3CC1C[C@](O)(C3)C2

IC50 (LAD2 [2]): 170 nM
Compound: CCCn1cc(-c2cccc(-c3cnc(N)c(C(=O)N[C@H]4C5CC6CC4C[C@@](O)(C6)C5)n3)c2)cn1

IC50 (LAD2 [2]): 140 nM
Compound: Nc1ncc(-c2cccc(-c3cnn(CC(F)(F)F)c3)c2)nc1C(=O)N[C@H]1C2CC3CC1C[C@@](O)(C3)C2

IC50 (LAD2 [2]): 180 nM
Compound: Nc1ccc(-c2cccc(-c3cnc(N)c(C(=O)N[C@H]4C5CC6CC4C[C@@](O)(C6)C5)n3)c2)cn1

IC50 (LAD2 [2]): 160 nM
Compound: NC(=O)Cn1cc(-c2cccc(-c3cnc(N)c(C(=O)N[C@H]4C5CC6CC4C[C@@](O)(C6)C5)n3)c2)cn1

IC50 (LAD2 [2]): 180 nM
Compound: CCn1cc(-c2cccc(-c3cnc(N)c(C(=O)N[C@H]4C5CC6CC4C[C@](O)(C6)C5)n3)c2)cn1

IC50 (LAD2 [2]): 120 nM
Compound: Nc1ncc(-c2ccc3cn[nH]c3c2)nc1C(=O)N[C@H]1C2CC3CC1C[C@@](O)(C3)C2

IC50 (LAD2 [2]): 120 nM
Compound: Nc1ncc(-c2cccc(-c3cnn(CCO)c3)c2)nc1C(=O)N[C@H]1C2CC3CC1C[C@@](O)(C3)C2

IC50 (LAD2 [2]): 140 nM
Compound: COc1cc(-c2cnn(C)c2)cc(-c2cnc(N)c(C(=O)N[C@H]3C4CC5CC3C[C@@](O)(C5)C4)n2)c1

Source: ChEMBL document CHEMBL2016552, “Pyrazine-based Syk kinase inhibitors” (Bioorg Med Chem Lett, 2012)
